Published values from different studies.
Lines come from different studies, so protocols differ.
Target: Mitogen-activated protein kinase 10 (MAPK10, Homo sapiens, UniProt P53779)

N#Cc1ccc(NC(=O)Nc2ccccc2)cc1  remaining binding (cell-free assay; competition with immobilised ligand; 25 µM): 65%
CCCCC(=O)Nc1ccc(-c2ccc3ncn(CCC)c(=O)c3c2)cn1  remaining binding (binding; competition with immobilised ligand; 0.5 µM): 80%
CN1CCN(C(=O)c2ccc(NC(=O)Nc3ccc(N(C)c4ccnc(Nc5ccc(CS(C)(=O)=O)cc5)n4)cc3)cc2)CC1  remaining binding (binding; 1 µM): 8.6%
CO[C@@H]1[C@H](N(C)C(=O)c2ccccc2)C[C@H]2O[C@]1(C)n1c3ccccc3c3c4c(c5c6ccccc6n2c5c31)C(=O)NC4  inhibition (enzyme activity; inhibitor; 1 µM): 33%
C#Cc1cc(-c2cc(Nc3nc(N[C@@H](C)c4ccc(F)cn4)ncc3Cl)n[nH]2)ccc1C=O  inhibition (enzyme activity; inhibitor; 0.2 µM): 6.29%
C1=C/COCc2cc(ccc2OCCN2CCCC2)Nc2nccc(n2)-c2cccc(c2)COC/1  remaining signal (cell-free assay; 0.1 µM): 33%
C[C@H]1CC[C@H](n2c3cnccc3c3cnc(Nc4ccc5c(n4)CCN(C(=O)CO)C5)nc32)CC1  remaining signal (cell-free assay; 1 µM): 2.6%
C#Cc1cnc(Nc2ccnc(CO)c2)nc1Nc1ccccc1S(C)(=O)=NC#N (stereo not shown)  remaining signal (cell-free assay; 1 µM): 91%
C=CC(=O)N1CCC([C@@H]2CCNc3c(C(N)=O)c(-c4ccc(Oc5ccccc5)cc4)nn32)CC1  inhibition (enzyme activity; inhibitor; 1 µM): 25%
COc1ccc2oc(-c3ccc4nc(N)oc4c3)c/c(=N\c3ccccc3NC(=O)CCN)c2c1  remaining binding (binding; 1 µM): 113%
